The results in this text go back to the EternaBench riboswitch data.

This data set has as its system MS2 coat protein. Briefly: apparent Kd, MS2 coat protein; higher = weaker binding; RNA-MaP array; theophylline 2 mM where present. Put shortly: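 Apparent Kd: the median of filtered binding-curve fits from single clusters. Designs were transcribed on Illumina sequencing-chip clusters by stalled E. coli RNA polymerase and titrated with SNAP-549-labelled MS2 coat protein from 0.7 or 1.5 nM, doubling to 3 µM, in 100 mM Tris-HCl pH 7.5, 80 mM KCl, 4 mM MgCl2, BSA, DTT, yeast tRNA and Tween-20. Each series ran without and then with constant ligand, and green signal was normalised to red-channel RNA signal and control-cluster median Fmax.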

The mark [1] stands for this setting: designed as: ON switch for theophylline, no ligand.
[2] abbreviates: ligand present: theophylline, designed as: ON switch for theophylline.
Where [3] appears, read: designed as: OFF switch for theophylline, no ligand.
Where [4] appears, read: ligand present: theophylline, designed as: OFF switch for theophylline.

Regarding “GGUGGCGGGACUGAUACCAGCCACCACCGAUAGACCACAUGAGGAUCACCCAUGUUGGGUGGCCCUUGGCAGCAGUCUUGCUGCU”, the “apparent Kd” value by setting is: under setting [1], 542 nM; under setting [2], 630 nM.

Turning to “AAACAUGAGGAUCACCCAUGUUCAAUAGAUACCAGUGAUACGGUGCACCCUUGGCAGCUGUUGCUGAGUGAUGGUUCCCUCGGUA”, the “apparent Kd” value reads like this: under setting [1], 29 nM; under setting [2], 37.3 nM.

Consider “UGACAUUGCUCAGAUACCAGACGUGAGGAUCACCCACGUGCCAACAUGAGGAUCACCCAUGUCCCUUGGCAGCUGAGCAAUGUCU”, for which the “apparent Kd” value is 15.7 nM under setting [3] and 183 nM under setting [4].

For the sequence “UUUUAAGGGAUCGGUGCUGGUAGCAGAGAUACCAGAGUAAUGAUACUCCCUUGGCAGCUCAGUACAUGAGGAUCACCCAUGUUUU”, the “apparent Kd” value reads like this: under setting [3], 17.4 nM; under setting [4], 25.9 nM.

With “GUAAAUGUGACGGAUACCAGCGUGUUGUAGAACAUGAGGAUCACCCAUGUAGUGAUCAUGCGCCCUUGGCAGCUGGUAUGUUUGU”, the “apparent Kd” value is, setting by setting: under setting [1], 474 nM; under setting [2], 841 nM.

On to “CUAGGAAACUAGUAAGGGUGGUAUAGAGAUACCAGUACAGAAAUGUACCCUUGGCAGCUCACUGCAACAUGAGGAUCACCCAUGU”, for which the “apparent Kd” value by setting is: under setting [3], 32.3 nM; under setting [4], 102 nM.

For “AUUCCAUUGGUGCAGUUGUUAAAUGGCGAUACCAGCGUGGAAACACGCCCUUGGCAGCGCCAAAACAUGAGGAUCACCCAUGUUA”, the “apparent Kd” value runs as follows: under setting [3], 61 nM; under setting [4], 120 nM.

With “UUUGAUAGGACAGAUACCAGCGUGUUGUUGAACAUGAGGAUCACCCAUGUAGUGAUCAGGCGCCCUUGGCAGCUGGUUUGUUAGG”, the “apparent Kd” value runs as follows: under setting [1], 416 nM; under setting [2], 347 nM.

With “ACAUGAAGAACAGCGGUGGGCGCGCUCGAUACCAGUACUUUGAUUUACCCUUGGCAGCGACAUGAGGAUCACCCAUGUGAGAUGA”, the “apparent Kd” value under setting [3] came to 18 nM and the “apparent Kd” value under setting [4] was determined as 27.6 nM.

As for “ACAUGAGGAUCACCCAUGUUCCUCAUUGAUACCAGUGAAAGAAGACGCCCUUGGCAGCGAGAAGAAGAAGAAGAAGUUUUUUUUU”, the “apparent Kd” value worked out at 606 nM under setting [3] and 1340 nM under setting [4].

As for “AUAACAUGAGGAUCACCCAUGUAGAGUGAUACCAGACUAUGUAAUGUCCCUUGGCAGCACAAGUAAAGUUAUAAAUAAUGAUAGA”, the “apparent Kd” value was 157 nM under setting [1] and 27.2 nM under setting [2].

Take “UCUUUCUAUGUAGAUACCAGCAUGUUAUAUUUCUAAUGACAUGAGGAUCACCCAUGUAAAUGCCCUUGGCAGCUGCGUUUUCUUU”: the “apparent Kd” value was found to be 16.9 nM under setting [1] and 13.2 nM under setting [2].

As for “AGACAUGAGGAUCACCCAUGUAGUACGGAUACCAGAUCCAGAUGUAUCCCUUGGCAGCUGUGGUACAGCGUUACAUCGCUCCUAG”, the “apparent Kd” value under setting [3] was 15.1 nM and the “apparent Kd” value under setting [4] is 19.4 nM.

For the sequence “AAAACACAUGAGGAUCACCCAUGUCGUGAUACCAGUCAACAUGAGGACCCUUGGCAGCAUAAAAUGGGUAACAUGAGGAUAACCC”, the “apparent Kd” value is, setting by setting: under setting [3], 89.6 nM; under setting [4], 146 nM.

For “AGCAGUACAACAGAUACCAGACUUUUCAUGCCUUUAAUUACAUGAGGAUCACCCAUGUUUGUCCCUUGGCAGCUGUUGUACUGCA”, the “apparent Kd” value was determined as 41.9 nM under setting [3] and 111 nM under setting [4].

“AGUCUAUGGAGAGAUACCAGUGAGAGCCAUAGACAUGAGGAUCACCCAUGUGACAUGGAUCACCCUUGGCAGCUCAACGAGCUCU”: the “apparent Kd” value is 126 nM under setting [1] and 20.2 nM under setting [2].

Take “CAUACUUUAGUAUGUUAUGUGGACAGUGAUACCAGAUACGAAAGUAUCCCUUGGCAGCACAACAUGAGGAUCACCCAUGUAAUUU”: the “apparent Kd” value reads like this: under setting [1], 26.1 nM; under setting [2], 15.6 nM.

For “AUUAAUAGUUGUGAUACCAGACGAACAUGAGGAUCACCCAUGUAACUUAAGAGUGUUGAUGUCCCUUGGCAGCACUGUUUAGUUA”, the “apparent Kd” value came to 108 nM under setting [1] and 87.8 nM under setting [2].

As to “GAUGAAGUAACUGAUACCAGUGUACUGACAUGAGGAUCACCCAUGUUGGGUUUUGUUGUACACCCUUGGCAGCAGAAUCUUUAUC”, the “apparent Kd” value runs as follows: under setting [3], 52.3 nM; under setting [4], 84.9 nM.

With “AGACAUGAGGAUCACCCAUGUAGUAUGGAUACCAGAUCCAGAUUUAUCCCUUGGCAGCUGUGGUACAGCGUUGGAUCGCUCCUAG”, under setting [3], the “apparent Kd” value was determined as 26.5 nM.

With “UGCAUCAUAAUCAUGUUGGUGCUAGGUGAUACCAGCAUCGAAAGAUGCCCUUGGCAGCACCAACAUGAGGAUCACCCAUGUAAUA”, the “apparent Kd” value reads like this: under setting [1], 114 nM; under setting [2], 337 nM.

For “UUACAUGAGGAUCACCCAUGUCAUAAUGAUACCAGAUAGUUGAUGAUCCCUUGGCAGCAUAGUACCUAGACAUGUGAGUCAUAGG”, the “apparent Kd” value is, setting by setting: under setting [1], 113 nM; under setting [2], 132 nM.

Regarding “GAUACCAUGAUCCUCCUGGUAUCGGCUGAUACCAGCCAGCUGACUGGCCCUUGGCAGCAGCAUACAUGAGGAUCACCCAUGUUAA”, the “apparent Kd” value turned out to be 88.3 nM under setting [1] and 267 nM under setting [2].
